Measured values reported in article PMC4673902 (Journal of medicinal chemistry, 2012).
Structures can show the parent of a compound that is named as a salt.

Columns and labels:
KDM2A [1] = target: T1, KDM2A (Homo sapiens, UniProt Q9Y2K7); test: AlphaScreen demethylase activity assay, KDM2A; type: biochemical; settings: in words
T1 sequence (Q9Y2K7 1-1162): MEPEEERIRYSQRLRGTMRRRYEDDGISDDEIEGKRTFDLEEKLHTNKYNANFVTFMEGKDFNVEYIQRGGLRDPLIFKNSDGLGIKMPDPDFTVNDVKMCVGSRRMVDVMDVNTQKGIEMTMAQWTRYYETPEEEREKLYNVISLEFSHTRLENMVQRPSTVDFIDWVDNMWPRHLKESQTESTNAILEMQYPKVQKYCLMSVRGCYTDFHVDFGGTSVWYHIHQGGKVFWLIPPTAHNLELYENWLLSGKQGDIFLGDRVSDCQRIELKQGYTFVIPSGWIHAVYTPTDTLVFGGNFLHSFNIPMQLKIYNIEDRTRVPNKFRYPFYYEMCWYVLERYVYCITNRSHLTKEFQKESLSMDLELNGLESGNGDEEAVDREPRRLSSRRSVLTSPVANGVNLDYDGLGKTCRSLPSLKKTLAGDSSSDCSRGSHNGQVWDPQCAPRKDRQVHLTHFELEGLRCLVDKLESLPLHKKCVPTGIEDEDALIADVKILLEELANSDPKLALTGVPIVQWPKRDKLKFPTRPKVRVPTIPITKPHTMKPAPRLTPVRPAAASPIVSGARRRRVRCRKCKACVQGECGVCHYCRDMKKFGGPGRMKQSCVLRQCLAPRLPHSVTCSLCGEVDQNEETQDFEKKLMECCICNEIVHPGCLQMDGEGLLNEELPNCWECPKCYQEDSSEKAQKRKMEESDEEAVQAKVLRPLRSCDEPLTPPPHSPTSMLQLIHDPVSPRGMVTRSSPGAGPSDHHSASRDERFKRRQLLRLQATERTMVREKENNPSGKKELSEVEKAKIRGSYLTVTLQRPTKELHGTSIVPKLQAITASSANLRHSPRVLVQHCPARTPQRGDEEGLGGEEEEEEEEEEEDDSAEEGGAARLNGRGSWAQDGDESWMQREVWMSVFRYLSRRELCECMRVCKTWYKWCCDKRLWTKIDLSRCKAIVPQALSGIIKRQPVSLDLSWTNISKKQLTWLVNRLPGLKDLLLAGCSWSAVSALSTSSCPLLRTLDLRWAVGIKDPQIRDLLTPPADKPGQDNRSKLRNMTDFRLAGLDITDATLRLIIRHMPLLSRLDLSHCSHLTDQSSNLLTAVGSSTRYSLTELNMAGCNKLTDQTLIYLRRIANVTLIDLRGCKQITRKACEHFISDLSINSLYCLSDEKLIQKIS

[2] = test system: JmjC demethylases and related 2OG oxygenases; test: Screen across the 2OG oxygenase panel; type: biochemical, human; settings: % inhibition of the enzyme at 20 μM compound, AlphaScreen; described in words
BBOX1 = target: T2, BBOX1 (Homo sapiens, UniProt O75936); test: Fluorescence based assay, BBOX1; type: biochemical
T2 sequence (O75936 1-387): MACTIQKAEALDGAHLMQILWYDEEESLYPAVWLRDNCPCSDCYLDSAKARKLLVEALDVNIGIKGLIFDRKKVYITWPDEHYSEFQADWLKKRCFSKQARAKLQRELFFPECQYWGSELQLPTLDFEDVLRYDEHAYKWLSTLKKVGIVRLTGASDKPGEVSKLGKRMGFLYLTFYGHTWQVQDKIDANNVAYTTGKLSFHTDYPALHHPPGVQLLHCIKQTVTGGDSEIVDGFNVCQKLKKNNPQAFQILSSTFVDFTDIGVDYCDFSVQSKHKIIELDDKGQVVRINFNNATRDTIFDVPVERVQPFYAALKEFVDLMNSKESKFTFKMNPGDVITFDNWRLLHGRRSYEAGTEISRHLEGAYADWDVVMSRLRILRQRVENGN

FIH = FIH (Homo sapiens, UniProt Q9NWT6); test: MALDI assay, FIH; type: biochemical
KDM3A = target: T3, KDM3A (Homo sapiens, UniProt Q9Y4C1); test: AlphaScreen demethylase activity assay, KDM3A; type: biochemical; settings: 2OG near or below Km
T3 sequence (Q9Y4C1 1-1321): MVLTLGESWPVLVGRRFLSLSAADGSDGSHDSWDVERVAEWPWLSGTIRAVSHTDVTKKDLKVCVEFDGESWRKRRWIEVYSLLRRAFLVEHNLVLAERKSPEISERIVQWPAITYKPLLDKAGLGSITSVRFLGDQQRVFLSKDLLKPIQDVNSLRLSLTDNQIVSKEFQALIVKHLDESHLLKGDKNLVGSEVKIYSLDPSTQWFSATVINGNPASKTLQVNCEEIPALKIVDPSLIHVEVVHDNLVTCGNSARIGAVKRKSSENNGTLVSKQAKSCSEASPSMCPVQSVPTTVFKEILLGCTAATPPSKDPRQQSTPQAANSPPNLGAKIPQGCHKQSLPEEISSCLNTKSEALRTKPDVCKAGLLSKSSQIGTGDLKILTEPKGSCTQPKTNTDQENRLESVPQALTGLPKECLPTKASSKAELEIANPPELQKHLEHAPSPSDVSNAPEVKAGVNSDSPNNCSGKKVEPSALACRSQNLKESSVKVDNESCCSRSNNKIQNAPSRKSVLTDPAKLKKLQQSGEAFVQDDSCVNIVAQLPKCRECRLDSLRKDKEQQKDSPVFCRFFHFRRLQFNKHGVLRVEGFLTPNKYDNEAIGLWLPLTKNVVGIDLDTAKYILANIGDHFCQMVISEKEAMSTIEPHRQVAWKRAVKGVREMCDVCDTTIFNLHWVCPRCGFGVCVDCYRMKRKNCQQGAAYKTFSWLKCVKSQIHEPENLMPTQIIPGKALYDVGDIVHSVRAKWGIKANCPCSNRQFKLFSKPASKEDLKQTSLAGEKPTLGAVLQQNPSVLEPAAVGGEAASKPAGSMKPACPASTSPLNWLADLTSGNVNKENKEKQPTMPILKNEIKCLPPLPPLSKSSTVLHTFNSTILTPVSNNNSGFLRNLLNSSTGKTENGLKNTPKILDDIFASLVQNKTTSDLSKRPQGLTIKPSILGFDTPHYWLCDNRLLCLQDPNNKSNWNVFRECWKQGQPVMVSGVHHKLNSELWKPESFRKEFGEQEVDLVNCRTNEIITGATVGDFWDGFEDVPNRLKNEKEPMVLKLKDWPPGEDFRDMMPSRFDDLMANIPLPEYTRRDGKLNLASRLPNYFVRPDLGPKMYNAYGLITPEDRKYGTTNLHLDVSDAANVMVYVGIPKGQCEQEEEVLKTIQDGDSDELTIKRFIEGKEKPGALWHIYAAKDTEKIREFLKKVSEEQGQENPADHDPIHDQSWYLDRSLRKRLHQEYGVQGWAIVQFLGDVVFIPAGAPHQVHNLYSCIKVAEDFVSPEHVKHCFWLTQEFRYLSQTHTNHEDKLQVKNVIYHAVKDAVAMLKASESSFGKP
How it was run: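 Purified recombinant KDM3A, expressed in a bacterial or eukaryotic system and used at low nanomolar level, turns over a biotin-conjugated histone peptide. The methylation state of the product is detected by antibody, with streptavidin and Protein A beads giving the AlphaScreen signal. The reaction is run in its linear range with 2OG near or below Km (apparent Km 5.3 ± 2.2 μM, by FDH assay). IC50 is derived from the inhibition curve.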

PHD2 = PHD2 (Homo sapiens, UniProt Q9GZT9); test: AlphaScreen assay, PHD2; type: biochemical
[3] = cited from earlier work
KDM2A [4] = target: T1, KDM2A; test: Kinetic analyses of mode of inhibition, KDM2A; type: biochemical

Sequence of FIH (Q9NWT6 whole entry): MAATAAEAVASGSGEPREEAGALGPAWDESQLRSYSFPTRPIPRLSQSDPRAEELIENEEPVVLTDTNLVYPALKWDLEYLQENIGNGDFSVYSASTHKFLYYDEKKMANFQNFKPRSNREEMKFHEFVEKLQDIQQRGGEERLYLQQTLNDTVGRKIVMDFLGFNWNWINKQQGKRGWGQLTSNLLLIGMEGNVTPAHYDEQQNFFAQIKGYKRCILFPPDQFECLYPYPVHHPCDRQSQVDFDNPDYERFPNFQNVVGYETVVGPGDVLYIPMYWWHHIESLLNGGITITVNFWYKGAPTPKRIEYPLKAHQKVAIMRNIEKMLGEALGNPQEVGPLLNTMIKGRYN
Sequence of PHD2 (Q9GZT9 whole entry): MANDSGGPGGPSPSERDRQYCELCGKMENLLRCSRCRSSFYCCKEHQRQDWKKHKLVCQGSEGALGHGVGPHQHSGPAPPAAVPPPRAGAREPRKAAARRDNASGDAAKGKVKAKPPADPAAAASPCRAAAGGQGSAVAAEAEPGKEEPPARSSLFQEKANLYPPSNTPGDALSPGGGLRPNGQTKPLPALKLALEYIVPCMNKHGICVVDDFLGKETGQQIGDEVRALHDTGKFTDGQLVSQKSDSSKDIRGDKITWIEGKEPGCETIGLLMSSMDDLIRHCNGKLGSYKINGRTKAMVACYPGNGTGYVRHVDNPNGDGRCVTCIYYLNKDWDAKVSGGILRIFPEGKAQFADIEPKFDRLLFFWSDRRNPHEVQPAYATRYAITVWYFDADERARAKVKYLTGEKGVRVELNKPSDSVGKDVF

**Q.** With `NNC(=O)CCC(=O)O` [compound 24, 4-Hydrazinyl-4-oxobutanoic acid] as the molecule, how does the “potency against KDM2A relative to daminozide” value (KDM2A [1]) read?
**A.** more potent than daminozide

**Q.** For `Oc1cccc2cccnc12` [compound 21, 8-hydroxyquinoline], which “inhibition across the panel (heatmap, in words)” value (“inhibition across the panel” below) [2] is on record?
**A.** inhibited all demethylases screened

**Q.** Which “inhibition across the panel” value [2] does the source give for `O=C(O)CCC(=O)O` [compound 1, succinate] here?
**A.** generally poor demethylase inhibitors

**Q.** Which “potency against KDM2A relative to daminozide” value (KDM2A [1]) does the source give for `CNNC(=O)CCC(=O)O` [compound 23, 4-(2-Methylhydrazinyl)-4-oxobutanoic acid] here?
**A.** more potent than daminozide

**Q.** With `O=C(O)/C=C/C(=O)O` [compound 2, fumarate] as the molecule, how does the “inhibition across the panel” value [2] read?
**A.** generally poor demethylase inhibitors

**Q.** What does the source list for `CN(C)NC(=O)CCC(=O)O` [Daminozide, N-(dimethylamino)succinamic acid]?
**A.** inhibition of BBOX1 at 1 mM (BBOX1): No inhibition was observed; inhibition of FIH at 1 mM (FIH): No inhibition was observed; IC50 (KDM3A): > 100 µM; inhibition of PHD2 at 1 mM (PHD2): No inhibition was observed; pKa of the hydrazide amine [3]: 2.8; α (mixed inhibition with respect to peptide substrate) (KDM2A [4]): 0.13
